Assay results: ChEMBL document CHEMBL4373680, “Small antibacterial molecules highly active against drug-resistant Staphylococcus aureus” (Medchemcomm, 2019)

Experiments:
[1] = Ratio of EC50 for dog MDCK cells to MIC for vancomycin-resistant Staphylococcus aureus clinical isolate 2; format: toxicity
[2] = Ratio of EC50 for dog MDCK cells to MIC for vancomycin-resistant Staphylococcus aureus clinical isolate 1; format: toxicity
[3] = system: Staphylococcus aureus; experiment: Antibacterial activity against methicillin-resistant Staphylococcus aureus ATCC 33591 after 24 hrs by tecan plate reader analysis; format: functional; details: ATCC 33591, 24 h
Outline: (§1)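 Colony grown 24 h on NB agar at 37 °C, then 6 h in nutrient broth to mid-log (10⁸ CFU/mL by drop plating), diluted to 10⁵ CFU/mL in Mueller Hinton broth; added 9:1 to two-fold serial compound dilutions in MHB. Incubated 24 h, 37 °C; OD600 read. Triplicate per concentration, experiment run twice; MIC taken from the range of triplicate OD values.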

[4] = system: Escherichia coli; experiment: Antibacterial activity against Escherichia coli MTCC 443 after 24 hrs by tecan plate reader analysis; format: functional; details: MTCC 443, 24 h
Outline: (§2)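 Broth microdilution MIC. Glycerol stocks grown on MacConkey agar 24 h at 37 °C, then a single colony in nutrient broth 6 h to mid-log (~10⁸ CFU/mL). Cells diluted to 10⁵ CFU/mL in Mueller Hinton broth and added to two-fold compound dilutions. Incubated 24 h at 37 °C, OD600 read. Triplicate wells, experiment run twice.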

[5] = system: Pseudomonas aeruginosa; experiment: Antibacterial activity against Pseudomonas aeruginosa MTCC 424 after 24 hrs by tecan plate reader analysis; format: functional; details: MTCC 424, 24 h; outline: as §2
[6] = Hemolytic activity in human erythrocytes after 1 hr; format: ADME, cell-based, Erythrocyte
Outline: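 Heparinized donor blood. Erythrocytes washed three times in PBS and resuspended to 5 vol%, then mixed 3:1 with compound serially diluted in water. Incubated 1 h at 37 °C and centrifuged. Supernatant A540 read; % hemolysis relative to water and 0.1 vol% Triton-X controls.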

[7] = system: Staphylococcus aureus; experiment: Antibacterial activity against methicillin-resistant Staphylococcus aureus R3545 clinical isolate after 24 hrs by tecan plate reader analysis; format: functional; details: R3545, 24 h; outline: as §1
[8] = system: Staphylococcus aureus; experiment: Antibacterial activity against methicillin-resistant Staphylococcus aureus R3889 clinical isolate after 24 hrs by tecan plate reader analysis; format: functional; details: R3889, 24 h; outline: as §1
[9] = system: Staphylococcus aureus; experiment: Antibacterial activity against vancomycin-resistant Staphylococcus aureus clinical isolate 1 after 24 hrs by tecan plate reader analysis; format: functional; details: clinical isolate 1, 24 h; outline: as §1
[10] = system: Staphylococcus aureus; experiment: Antibacterial activity against vancomycin-resistant Staphylococcus aureus clinical isolate 4 after 24 hrs by tecan plate reader analysis; format: functional; details: clinical isolate 4, 24 h; outline: as §1
[11] = system: MDCK; experiment: Cytotoxicity against dog MDCK cells assessed as cell survival at 32 ug/ml after 24 hrs by calcein AM/propidium iodide staining based fluorescence microscopy analysis; parameters: species or system Canis lupus familiaris
Outline: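 MDCK at about 10⁴ cells/well exposed to 32 µg/mL compound for 24 h at 37 °C, 5% CO₂. Untreated and 0.1 vol% Triton-X controls. Stained with calcein AM (2 µM) and PI (4.5 µM) for 15 min at 37 °C, PBS-washed, imaged by fluorescence microscopy at 50×.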

[12] = system: Staphylococcus aureus; experiment: Bactericidal activity against planktonic phase of methicillin-resistant Staphylococcus aureus R3545 assessed as log reduction in bacterial colony forming units at 16 ug/ml incubated for 6 hrs followed by plating on agar plate for 24 hrs by time-kill kinetic assay; format: functional
Outline: (§3)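 Time-kill: 6 h mid-log culture diluted to 10⁵ CFU/mL in MHB, incubated at 37 °C with compound at […]; 0.9% saline control. Aliquots at 1, 2, 4, 6, 8 and 12 h ten-fold diluted in saline, plated on NB agar 24 h at 37 °C; colonies counted, log scale.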

[13] = system: Staphylococcus aureus; experiment: Bactericidal activity against planktonic phase of methicillin-resistant Staphylococcus aureus ATCC 33591 assessed as log reduction in bacterial colony forming units at 32 ug/ml incubated for 8 hrs followed by plating on agar plate for 24 hrs by time-kill kinetic assay; format: functional; outline: as §3
[14] = system: Staphylococcus aureus; experiment: Bactericidal activity against metabolically inactive stationary phase methicillin-resistant Staphylococcus aureus ATCC 33591 assessed as log reduction in bacterial colony forming units at 32 ug/ml incubated for 6 hrs followed by plating on agar plate for 24 hrs by visual counting analysis; format: functional
[15] = system: Staphylococcus aureus; experiment: Bactericidal activity against metabolically inactive stationary phase methicillin-resistant Staphylococcus aureus R3545 assessed as log reduction in bacterial colony forming units at 32 ug/ml incubated for 6 hrs followed by plating on agar plate for 24 hrs by visual counting analysis; format: functional
[16] = system: Staphylococcus aureus; experiment: Antibiofilm activity against Staphylococcus aureus ATCC 33591 assessed as bacterial cell viability by measuring log reduction in bacterial colony forming units at 16 ug/ml incubated for 24 hrs followed by plating on agar plate for 24 hrs; format: functional
Outline: (§4)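 Mid-log MRSA diluted to 10⁵ CFU/mL in nutrient broth with 1% glucose and 1% NaCl. Biofilms grown on glass coverslips 24 h at 37 °C, static. PBS-washed biofilms treated with compound in biofilm medium 24 h at 37 °C, static; medium-only control. Cells detached with trypsin-EDTA (1:4 in saline) for 15 min, ten-fold diluted, plated on NB agar 24 h; viable counts compared with untreated.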

[17] = system: Staphylococcus aureus; experiment: Antibiofilm activity against Staphylococcus aureus R3545 assessed as bacterial cell viability by measuring log reduction in bacterial colony forming units at 16 ug/ml incubated for 24 hrs followed by plating on agar plate for 24 hrs; format: functional; outline: as §4
[18] = system: Staphylococcus aureus; experiment: Induction of membrane permeabilization in Staphylococcus aureus ATCC 33591 assessed as increase in fluorescence intensity measured upto 28 mins by propidium iodide staining based fluorescence spectroscopic technique; format: functional, organism-based
Outline: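 Mid-log MRSA washed in 5 mM HEPES and resuspended in 1:1 HEPES (5 mM) and glucose (5 mM). Propidium iodide added at 10 µM final. Baseline fluorescence (ex 535/em 617 nm) read 4 min, compound in water added, read to 28 min. Water control; triplicates averaged.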

[19] = system: Staphylococcus aureus; experiment: Induction of membrane depolarization in Staphylococcus aureus ATCC 33591 assessed as increase in fluorescence intensity measured upto 28 mins by DiSC3 staining based fluorescence spectroscopic technique; format: functional, organism-based
Outline: (§5)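 Mid-log MRSA washed in 5 mM HEPES pH 7.4 and resuspended in 1:1:1 HEPES (5 mM), glucose (5 mM) and KCl (100 mM). Loaded with DiSC3(5) at 2 µM final, 30 min in the dark. Baseline fluorescence (ex 622/em 670 nm) read 4 min, compound added, monitored to 28 min. Water control; triplicates averaged.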

[20] = system: Staphylococcus aureus; experiment: Induction of membrane depolarization in Staphylococcus aureus R3545 assessed as increase in fluorescence intensity measured upto 28 mins by DiSC3 staining based fluorescence spectroscopic technique; format: functional, organism-based; outline: as §5
[21] = Ratio of EC50 for human A549 cells to MIC for vancomycin-resistant Staphylococcus aureus clinical isolate 2; format: toxicity
[22] = system: MDCK; experiment: Cytotoxicity against dog MDCK cells up to 128 ug/ml after 24 hrs by alamar blue assay; format: cell-based, Canis lupus familiaris
Outline: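 About 10⁴ cells/well in DMEM with 10% FBS. Medium replaced with two-fold compound dilutions and incubated 24 h at 37 °C, 5% CO₂. Alamar Blue added for a further 4 h, absorbance 570 nm (600 nm reference). Viability normalized to untreated and 0.1% Triton-X wells. Triplicates; sigmoidal fit gives the 50% viability concentration.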

CCCCCCNC(=O)C[N+](C)(CCO)CCCCCCCCCCCC[N+](C)(CCO)CC(=O)NCCCCCC.O=C([O-])C(F)(F)F.O=C([O-])C(F)(F)F (configuration not stated)
selectivity ratio [1]: 94 to 97
selectivity ratio [2]: 94 to 97
MIC [3]: 1 to 2 µg/mL
MIC [4]: 2 µg/mL
MIC [5]: 128 µg/mL
HC50 at 1 h [6]: 577 µg/mL
MIC [7]: 1 to 2 µg/mL
MIC [8]: 1 to 2 µg/mL
MIC [9]: 2 µg/mL
MIC [10]: 2 µg/mL
Activity [11]: Non-Toxic
Activity [12]: >2 log10CFU/ml
Activity [13]: 5 log10CFU/ml
Activity [14]: 2.05 log10CFU/ml
Activity [15]: 2.8 log10CFU/ml
Activity [16]: >4 log10CFU/ml
Activity [17]: >4 log10CFU/ml
Activity [18]: Dose-dependent effect
Activity [19]: Dose-dependent effect
Activity [20]: Dose-dependent effect
selectivity ratio [21]: 94 to 97
Activity [22]: Non-Toxic
